Reference: ChEMBL document CHEMBL5724801, “EUbOPEN Chemogenomics Library - Multiplex” (2024)
“And” between values parts separate entries of the source, which are not always exact repeats. Equal entries are not always repeated.

system: Fibroblast; assay: Multiplex assay against human fibroblast; format: toxicity, cell-based; conditions: 12 h, 1 µM, compound concentration 1 uM
Summary of the method: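 Hoechst33342, BioTracker Green Microtubule Cytoskeleton Dye, MitoTracker Red and Annexin V Alexa Fluor 680 were added to live cells at seeding, and imaging on a CQ1 microscope at 37°C and 5% CO2 followed compound addition. Gating by CellPathfinder machine learning separated cells into Hoechst high-intensity objects or normal cells, then normal cells into healthy, pyknosed or fragmented nuclei, then pyknosed cells into mitotic or apoptotic. Per cents of healthy-nucleus cells are reported for the tubulin, mitochondrial-mass and membrane-permeability phenotypes.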

| Compound | Population Apoptotic (%) | Population Fragmented Nuclei (%) | Population Healthy Nuclei (%) | Population Hoechst High Intensity Objects (%) | Population Mitochondria Different-Phenotype (%) | Population Mitotic Cells (%) | Population Normal (%) | Population Pyknosed Nuclei (%) | Population Tubulin-Different-Phenotype (%) | Total Cell Count |
| --- | --- | --- | --- | --- | --- | --- | --- | --- | --- | --- |
| O=C(NCCNCC(O)COc1ccc(O)cc1)N1CCOCC1.O=C(NCCNCC(O)COc1ccc(O)cc1)N1CCOCC1.O=C(O)/C=C/C(=O)O (centres undefined) [XAMOTEROL FUMARATE] | 63% and 43% | 15% and 23% | 67% and 53% | 2% and 4% | 4% and 7% | 36% and 56% | 97% and 95% | 17% and 23% | 24% and 55% | 114 and 167 |
| N#Cc1cc(F)cc(-c2nc(-c3ccc(F)cn3)no2)c1 | 28% and 38% | 21% and 32% | 63% and 37% | 0% and 6% | 5% and 6% | 71% and 61% | 100% and 93% | 15% and 29% | 22% and 48% | 136 and 93 |

same assay, conditions: 12 h, 10 µM, compound concentration 10 uM

| Compound | Population Apoptotic (%) | Population Fragmented Nuclei (%) | Population Healthy Nuclei (%) | Population Hoechst High Intensity Objects (%) | Population Membrane Permeable-Phenotype (%) | Population Mitochondria Different-Phenotype (%) | Population Mitotic Cells (%) | Population Normal (%) | Population Pyknosed Nuclei (%) | Population Tubulin-Different-Phenotype (%) |
| --- | --- | --- | --- | --- | --- | --- | --- | --- | --- | --- |
| O=C(NCCNCC(O)COc1ccc(O)cc1)N1CCOCC1.O=C(NCCNCC(O)COc1ccc(O)cc1)N1CCOCC1.O=C(O)/C=C/C(=O)O (centres undefined) [XAMOTEROL FUMARATE] | 30% and 17% | 21% and 30% | 64% and 49% | 4% and 5% | 2% and 4% | 5% and 11% | 70% and 82% | 95% and 94% | 14% and 20% | 32% and 43% |
| N#Cc1cc(F)cc(-c2nc(-c3ccc(F)cn3)no2)c1 | 48% and 28% | 15% and 42% | 67% and 32% | 1% and 8% | 2% and 9% | 5% and 12% | 51% and 72% | 98% and 91% | 17% and 24% | 23% and 36% |

same assay, conditions: 12 h, 10 µM, compound concentration 10 uM

| Compound | Total Cell Count |
| --- | --- |
| O=C(NCCNCC(O)COc1ccc(O)cc1)N1CCOCC1.O=C(NCCNCC(O)COc1ccc(O)cc1)N1CCOCC1.O=C(O)/C=C/C(=O)O (centres undefined) [XAMOTEROL FUMARATE] | 143 and 154 |
| N#Cc1cc(F)cc(-c2nc(-c3ccc(F)cn3)no2)c1 | 179 and 110 |

same assay, conditions: 24 h, 1 µM, compound concentration 1 uM

| Compound | Population Apoptotic (%) | Population Fragmented Nuclei (%) | Population Healthy Nuclei (%) | Population Hoechst High Intensity Objects (%) | Population Mitochondria Different-Phenotype (%) | Population Mitotic Cells (%) | Population Normal (%) | Population Pyknosed Nuclei (%) | Population Tubulin-Different-Phenotype (%) | Total Cell Count |
| --- | --- | --- | --- | --- | --- | --- | --- | --- | --- | --- |
| O=C(NCCNCC(O)COc1ccc(O)cc1)N1CCOCC1.O=C(NCCNCC(O)COc1ccc(O)cc1)N1CCOCC1.O=C(O)/C=C/C(=O)O (centres undefined) [XAMOTEROL FUMARATE] | 68% and 50% | 20% and 28% | 63% and 52% | 1% and 2% | 2% and 6% | 31% and 50% | 98% and 97% | 15% and 19% | 25% and 63% | 121 and 149 |
| N#Cc1cc(F)cc(-c2nc(-c3ccc(F)cn3)no2)c1 | 40% and 27% | 19% and 39% | 68% and 38% | 2% and 7% | 3% | 60% and 72% | 97% and 92% | 11% and 22% | – | 131 and 88 |

same assay, conditions: 24 h, 10 µM, compound concentration 10 uM

| Compound | Population Apoptotic (%) | Population Fragmented Nuclei (%) | Population Healthy Nuclei (%) | Population Hoechst High Intensity Objects (%) | Population Membrane Permeable-Phenotype (%) | Population Mitochondria Different-Phenotype (%) | Population Mitotic Cells (%) | Population Normal (%) | Population Pyknosed Nuclei (%) | Population Tubulin-Different-Phenotype (%) |
| --- | --- | --- | --- | --- | --- | --- | --- | --- | --- | --- |
| O=C(NCCNCC(O)COc1ccc(O)cc1)N1CCOCC1.O=C(NCCNCC(O)COc1ccc(O)cc1)N1CCOCC1.O=C(O)/C=C/C(=O)O (centres undefined) [XAMOTEROL FUMARATE] | 62% and 42% | 20% and 34% | 67% and 54% | 1% | 0% and 5% | 0% and 8% | 37% and 57% | 98% | 12% and 11% | 31% and 41% |
| N#Cc1cc(F)cc(-c2nc(-c3ccc(F)cn3)no2)c1 | 70% and 35% | – | 70% and 33% | 4% and 11% | 0% and 5% | 6% and 11% | 29% and 65% | 95% and 88% | 16% and 18% | 22% and 41% |

same assay, conditions: 24 h, 10 µM, compound concentration 10 uM

| Compound | Total Cell Count |
| --- | --- |
| O=C(NCCNCC(O)COc1ccc(O)cc1)N1CCOCC1.O=C(NCCNCC(O)COc1ccc(O)cc1)N1CCOCC1.O=C(O)/C=C/C(=O)O (centres undefined) [XAMOTEROL FUMARATE] | 135 and 172 |
| N#Cc1cc(F)cc(-c2nc(-c3ccc(F)cn3)no2)c1 | 170 and 120 |

same assay, conditions: 48 h, 1 µM, compound concentration 1 uM

| Compound | Population Apoptotic (%) | Population Fragmented Nuclei (%) | Population Healthy Nuclei (%) | Population Hoechst High Intensity Objects (%) | Population Membrane Permeable-Phenotype (%) | Population Mitochondria Different-Phenotype (%) | Population Mitotic Cells (%) | Population Normal (%) | Population Pyknosed Nuclei (%) | Total Cell Count |
| --- | --- | --- | --- | --- | --- | --- | --- | --- | --- | --- |
| O=C(NCCNCC(O)COc1ccc(O)cc1)N1CCOCC1.O=C(NCCNCC(O)COc1ccc(O)cc1)N1CCOCC1.O=C(O)/C=C/C(=O)O (centres undefined) [XAMOTEROL FUMARATE] | 65% and 40% | 27% and 42% | 57% and 46% | 1% and 2% | 1% and 7% | 2% and 4% | 35% and 60% | 98% and 97% | 15% and 10% | 131 and 140 |
| N#Cc1cc(F)cc(-c2nc(-c3ccc(F)cn3)no2)c1 | 61% and 50% | 21% and 45% | 68% and 32% | 1% and 5% | 0% and 3% | 3% and 7% | 38% and 50% | 98% and 94% | 9% and 22% | 137 and 85 |

same assay, conditions: 48 h, 1 µM, compound concentration 1 uM

| Compound | Population Tubulin-Different-Phenotype (%) |
| --- | --- |
| N#Cc1cc(F)cc(-c2nc(-c3ccc(F)cn3)no2)c1 | 23% and 57% |

same assay, conditions: 48 h, 10 µM, compound concentration 10 uM

| Compound | Population Apoptotic (%) | Population Fragmented Nuclei (%) | Population Healthy Nuclei (%) | Population Hoechst High Intensity Objects (%) | Population Membrane Permeable-Phenotype (%) | Population Mitochondria Different-Phenotype (%) | Population Mitotic Cells (%) | Population Normal (%) | Population Pyknosed Nuclei (%) | Population Tubulin-Different-Phenotype (%) |
| --- | --- | --- | --- | --- | --- | --- | --- | --- | --- | --- |
| O=C(NCCNCC(O)COc1ccc(O)cc1)N1CCOCC1.O=C(NCCNCC(O)COc1ccc(O)cc1)N1CCOCC1.O=C(O)/C=C/C(=O)O (centres undefined) [XAMOTEROL FUMARATE] | 56% and 52% | 25% and 33% | 62% and 54% | 4% and 3% | 1% and 6% | 3% and 4% | 43% and 47% | 95% and 96% | 11% | 33% and 48% |
| N#Cc1cc(F)cc(-c2nc(-c3ccc(F)cn3)no2)c1 | 84% and 50% | 20% and 44% | 63% and 38% | 7% and 5% | 0% and 15% | 11% and 5% | – | 92% and 94% | 16% and 17% | 28% and 50% |

same assay, conditions: 48 h, 10 µM, compound concentration 10 uM

| Compound | Total Cell Count |
| --- | --- |
| O=C(NCCNCC(O)COc1ccc(O)cc1)N1CCOCC1.O=C(NCCNCC(O)COc1ccc(O)cc1)N1CCOCC1.O=C(O)/C=C/C(=O)O (centres undefined) [XAMOTEROL FUMARATE] | 144 and 157 |
| N#Cc1cc(F)cc(-c2nc(-c3ccc(F)cn3)no2)c1 | 162 and 110 |
